# From ChEMBL document CHEMBL4765483 (J Med Chem, 2021)
# Target: T1, Adenosine receptor A2b (Homo sapiens, UniProt P29275)
# T1 sequence (P29275 whole entry): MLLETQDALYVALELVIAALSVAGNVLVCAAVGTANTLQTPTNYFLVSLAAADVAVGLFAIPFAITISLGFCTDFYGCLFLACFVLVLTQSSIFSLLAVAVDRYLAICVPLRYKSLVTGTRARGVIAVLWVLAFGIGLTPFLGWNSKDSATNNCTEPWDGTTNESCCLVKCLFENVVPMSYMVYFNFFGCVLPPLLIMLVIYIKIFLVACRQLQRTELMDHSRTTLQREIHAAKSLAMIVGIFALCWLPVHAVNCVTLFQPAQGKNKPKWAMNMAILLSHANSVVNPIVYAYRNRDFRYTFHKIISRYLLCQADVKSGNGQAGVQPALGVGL
# Assay: Displacement of [3H]DPCPX from human adenosine A2B receptor expressed in HEK293 cell membranes incubated for 30 mins by scintillation counting method
# Parameters: species or system Cell membrane
# Details: not given
row,Compound,Ki
1,CC1=C(C(=O)CC(C)C)C(c2ccoc2)NC(=O)N1 (racemic),1010 nM
2,CC1=C(C(=O)OC2CCCC2)C(c2ccoc2)NC(=O)N1 (racemic),1010 nM
3,CC1=C(C(=O)OC(C)(C)C)C(c2ccoc2)NC(=O)N1 (racemic),4440 nM
4,CC1=C(C(=O)OC2CCC2)C(c2ccsc2)NC(=O)N1 (racemic),405 nM
5,CC1=C(C(=O)OCC2CCC2)C(c2cccs2)NC(=O)N1 (racemic),2840 nM
6,CC1=C(c2ncc(C)o2)C(c2ccsc2)NC(=O)N1 (racemic),1130 nM
7,CC1=C(C(=O)OCc2ccccc2)C(c2ccoc2)NC(=O)N1 (racemic),6650 nM
8,CCCOC(=O)C1=C(C)NC(=O)NC1c1ccoc1 (racemic),1190 nM
9,CCOC(=O)C1=C(C)N=C(S)NC1c1cccs1 (racemic),3250 nM
10,CC1=C(C(=O)OC(C)C)C(c2ccsc2)NC(=S)N1 (racemic),315 nM

# Target: Adenosine receptor A2a (Homo sapiens) (UniProt P29274)
# Assay: Displacement of [3H]ZM2421385 from adenosine A2A receptor expressed in human HeLa cell membranes at 1 uM incubated for 30 mins by scintillation counting method
# Details: Cell membrane
# Adenosine receptor A2a (Homo sapiens), sequence (P29274 whole entry): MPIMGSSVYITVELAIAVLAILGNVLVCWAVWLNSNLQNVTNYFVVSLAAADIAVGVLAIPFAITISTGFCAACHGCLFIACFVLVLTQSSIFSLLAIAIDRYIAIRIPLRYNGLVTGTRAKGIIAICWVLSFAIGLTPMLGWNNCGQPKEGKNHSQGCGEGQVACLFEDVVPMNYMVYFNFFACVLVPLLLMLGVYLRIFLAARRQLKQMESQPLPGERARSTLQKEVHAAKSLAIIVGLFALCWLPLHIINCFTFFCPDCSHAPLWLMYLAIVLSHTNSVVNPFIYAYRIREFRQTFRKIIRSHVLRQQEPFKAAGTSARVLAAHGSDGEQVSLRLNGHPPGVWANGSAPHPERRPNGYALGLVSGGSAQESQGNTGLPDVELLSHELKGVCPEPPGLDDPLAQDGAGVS
row,Compound,inhibition
1,CC1=C(C(=O)CC(C)C)C(c2ccoc2)NC(=O)N1 (racemic),20%
2,CC1=C(C(=O)OC2CCCC2)C(c2ccoc2)NC(=O)N1 (racemic),1%
3,CC1=C(C(=O)OC(C)(C)C)C(c2ccoc2)NC(=O)N1 (racemic),9%
4,CC1=C(C(=O)OC2CCC2)C(c2ccsc2)NC(=O)N1 (racemic),41%
5,CC1=C(C(=O)OCC2CCC2)C(c2cccs2)NC(=O)N1 (racemic),22%
6,CC1=C(c2ncc(C)o2)C(c2ccsc2)NC(=O)N1 (racemic),20%
7,CC1=C(C(=O)OCc2ccccc2)C(c2ccoc2)NC(=O)N1 (racemic),24%
8,CCCOC(=O)C1=C(C)NC(=O)NC1c1ccoc1 (racemic),45%
9,CC1=C(C(=O)OC2CCCCC2)C(c2cccs2)NC(=O)N1 (racemic),14%
10,CC1=C(C(=O)SC(C)C)C(c2ccco2)NC(=O)N1 (racemic),2%
11,CC1=C(C(=O)OCC(C)C)C(c2ccco2)NC(=O)N1C (racemic),3%
12,CCOC(=O)C1=C(C)NC(=O)N[C@H]1c1ccsc1,21%
13,CCCC(=O)C1=C(C)NC(=O)NC1c1ccoc1 (racemic),2%
14,CC(=O)C1=C(C)NC(=O)NC1c1cccs1 (racemic),2%
15,CCCOC(=O)C1=C(C)NC(=S)NC1c1ccsc1 (racemic),1%
16,CCOP(=O)(OCC)C1=C(C)NC(=O)NC1c1cccs1 (racemic),5%
17,CC1=C(c2ncc(C)o2)C(c2cccs2)NC(=O)N1 (racemic),7%
18,CC1=C(C(=O)OC(C)C)[C@H](c2ccco2)NC(=S)N1,6%
19,CCN(CC)C(=O)C1=C(C)NC(=O)NC1c1ccsc1 (racemic),9%

# Target: T2, Adenosine receptor A3 (Homo sapiens) (UniProt P0DMS8)
# T2 sequence (whole entry): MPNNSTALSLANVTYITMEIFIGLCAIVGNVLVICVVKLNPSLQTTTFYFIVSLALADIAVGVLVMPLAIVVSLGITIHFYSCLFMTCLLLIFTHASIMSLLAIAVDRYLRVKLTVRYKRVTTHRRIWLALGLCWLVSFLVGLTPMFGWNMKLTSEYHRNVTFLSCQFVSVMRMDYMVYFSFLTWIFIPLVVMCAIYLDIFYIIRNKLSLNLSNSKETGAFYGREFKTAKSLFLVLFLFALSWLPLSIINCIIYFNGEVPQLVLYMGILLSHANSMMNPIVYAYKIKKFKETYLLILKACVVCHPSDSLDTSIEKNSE
# Assay: Displacement of [3H]NECA from adenosine A3 receptor expressed in human HeLa cell membranes at 1 uM incubated for 180 mins by scintillation counting method
# Details: Cell membrane
# How it was run: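 hA3AR in HeLa membranes (3 pmol/mg protein) with 10 nM [3H]NECA (KD 8.7 nM); nonspecific binding with 100 μM R-PIA; incubated 180 min at 25 °C, washed, filtered, radioactivity counted.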
row,Compound,inhibition
1,CC1=C(C(=O)CC(C)C)C(c2ccoc2)NC(=O)N1 (racemic),18%
2,CC1=C(C(=O)OC2CCCC2)C(c2ccoc2)NC(=O)N1 (racemic),1%
3,CC1=C(C(=O)OC(C)(C)C)C(c2ccoc2)NC(=O)N1 (racemic),2%
4,CC1=C(C(=O)OC2CCC2)C(c2ccsc2)NC(=O)N1 (racemic),3%
5,CC1=C(C(=O)OCC2CCC2)C(c2cccs2)NC(=O)N1 (racemic),1%
6,CC1=C(c2ncc(C)o2)C(c2ccsc2)NC(=O)N1 (racemic),2%
7,CC1=C(C(=O)OCc2ccccc2)C(c2ccoc2)NC(=O)N1 (racemic),1%
8,CCCOC(=O)C1=C(C)NC(=O)NC1c1ccoc1 (racemic),11%
9,CC1=C(C(=O)OC2CCCCC2)C(c2cccs2)NC(=O)N1 (racemic),1%
10,CC1=C(C(=O)SC(C)C)C(c2ccco2)NC(=O)N1 (racemic),1%
11,CC1=C(C(=O)OCC(C)C)C(c2ccco2)NC(=O)N1C (racemic),23%
12,CCOC(=O)C1=C(C)NC(=O)N[C@H]1c1ccsc1,3%
13,CCCC(=O)C1=C(C)NC(=O)NC1c1ccoc1 (racemic),2%
14,CC(=O)C1=C(C)NC(=O)NC1c1cccs1 (racemic),3%
15,CCCOC(=O)C1=C(C)NC(=S)NC1c1ccsc1 (racemic),1%
16,CCOP(=O)(OCC)C1=C(C)NC(=O)NC1c1cccs1 (racemic),5%
17,CC1=C(c2ncc(C)o2)C(c2cccs2)NC(=O)N1 (racemic),1%
18,CC1=C(C(=O)OC(C)C)[C@H](c2ccco2)NC(=S)N1,2%
19,CCN(CC)C(=O)C1=C(C)NC(=O)NC1c1ccsc1 (racemic),35%

# Target: T3, Adenosine receptor A2b (Homo sapiens) (UniProt P29275)
# T3 sequence (whole entry): T1 sequence (P29275 whole entry)
# Assay: Displacement of [3H]DPCPX from human adenosine A2B receptor expressed in HEK293 cell membranes at 1 uM incubated for 30 mins by scintillation counting method
# Details: Cell membrane
row,Compound,inhibition
1,CC1=C(C(=O)OC2CCCCC2)C(c2cccs2)NC(=O)N1 (racemic),3%
2,CC1=C(C(=O)SC(C)C)C(c2ccco2)NC(=O)N1 (racemic),22%
3,CC1=C(C(=O)OCC(C)C)C(c2ccco2)NC(=O)N1C (racemic),4%
4,CCOC(=O)C1=C(C)NC(=O)N[C@H]1c1ccsc1,19%
5,CCCC(=O)C1=C(C)NC(=O)NC1c1ccoc1 (racemic),22%
6,CC(=O)C1=C(C)NC(=O)NC1c1cccs1 (racemic),2%
7,CCCOC(=O)C1=C(C)NC(=S)NC1c1ccsc1 (racemic),26%
8,CCOP(=O)(OCC)C1=C(C)NC(=O)NC1c1cccs1 (racemic),7%
9,CC1=C(C(=O)OC(C)C)[C@H](c2ccco2)NC(=S)N1,12%
10,CCN(CC)C(=O)C1=C(C)NC(=O)NC1c1ccsc1 (racemic),11%

# Same assay, conditions: Cell membrane, filed as antagonist
row,Compound,inhibition
1,CC1=C(c2ncc(C)o2)C(c2cccs2)NC(=O)N1 (racemic),45%

# Target: T4, Adenosine receptor A1 (Homo sapiens) (UniProt P30542)
# T4 sequence (whole entry): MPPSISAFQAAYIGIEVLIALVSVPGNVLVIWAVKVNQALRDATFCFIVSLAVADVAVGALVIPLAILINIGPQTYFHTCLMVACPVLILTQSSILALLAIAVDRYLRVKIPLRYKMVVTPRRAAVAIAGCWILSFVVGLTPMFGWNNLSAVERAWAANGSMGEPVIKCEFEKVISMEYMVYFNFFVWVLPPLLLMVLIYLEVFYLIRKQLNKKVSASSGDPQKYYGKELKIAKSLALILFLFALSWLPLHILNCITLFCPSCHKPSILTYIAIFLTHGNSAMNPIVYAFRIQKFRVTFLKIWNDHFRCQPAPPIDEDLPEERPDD
# Assay: Displacement of [3H]DPCPX from human adenosine A1 receptor expressed in CHO cell membranes at 1 uM incubated for 60 mins by scintillation counting method
# Details: Cell membrane
row,Compound,inhibition
1,CC1=C(C(=O)CC(C)C)C(c2ccoc2)NC(=O)N1 (racemic),23%
2,CC1=C(C(=O)OC2CCCC2)C(c2ccoc2)NC(=O)N1 (racemic),6%
3,CC1=C(C(=O)OC(C)(C)C)C(c2ccoc2)NC(=O)N1 (racemic),11%
4,CC1=C(C(=O)OC2CCC2)C(c2ccsc2)NC(=O)N1 (racemic),40%
5,CC1=C(C(=O)OCC2CCC2)C(c2cccs2)NC(=O)N1 (racemic),39%
6,CC1=C(c2ncc(C)o2)C(c2ccsc2)NC(=O)N1 (racemic),34%
7,CC1=C(C(=O)OCc2ccccc2)C(c2ccoc2)NC(=O)N1 (racemic),41%
8,CCCOC(=O)C1=C(C)NC(=O)NC1c1ccoc1 (racemic),50%
9,CC1=C(C(=O)OC2CCCCC2)C(c2cccs2)NC(=O)N1 (racemic),7%
10,CC1=C(C(=O)SC(C)C)C(c2ccco2)NC(=O)N1 (racemic),5%
11,CC1=C(C(=O)OCC(C)C)C(c2ccco2)NC(=O)N1C (racemic),13%
12,CCOC(=O)C1=C(C)NC(=O)N[C@H]1c1ccsc1,5%
13,CCCC(=O)C1=C(C)NC(=O)NC1c1ccoc1 (racemic),1%
14,CC(=O)C1=C(C)NC(=O)NC1c1cccs1 (racemic),11%
15,CCCOC(=O)C1=C(C)NC(=S)NC1c1ccsc1 (racemic),5%
16,CCOP(=O)(OCC)C1=C(C)NC(=O)NC1c1cccs1 (racemic),2%
17,CC1=C(c2ncc(C)o2)C(c2cccs2)NC(=O)N1 (racemic),21%
18,CC1=C(C(=O)OC(C)C)[C@H](c2ccco2)NC(=S)N1,10%
19,CCN(CC)C(=O)C1=C(C)NC(=O)NC1c1ccsc1 (racemic),11%
